Assay results collected from several papers.
Protocols differ between the studies behind these lines.
TYK2 JH1: Non-receptor tyrosine-protein kinase TYK2, JH1 (TYK2, Homo sapiens, UniProt P29597)
TYK2 JH2: Non-receptor tyrosine-protein kinase TYK2, JH2 (TYK2, Homo sapiens, UniProt P29597)
TYK2: Non-receptor tyrosine-protein kinase TYK2 (TYK2, Homo sapiens, UniProt P29597)

Structure (SMILES) | target | read-out | method | concentration | remaining binding
Nc1ncc2c(n1)-c1c([nH]c3ccc(C#CC4CC4)cc13)CCCC2 | TYK2 JH1 | binding | competition with immobilised ligand | 1 µM | 86%
CC(=O)Nc1c(C(C)=O)c(=O)n(C)c2nc(-c3ccc(Cl)cc3Cl)c(-c3ccc(Cl)cc3)cc12 | TYK2 JH2 | cell-free assay | competition with immobilised ligand | 1 µM | 100%
CC(C)(C)c1ccc(-c2nc(CBr)nn2-c2cccc(O)c2)cc1 | TYK2 | cell-free assay | competition with immobilised ligand | 10 µM | 62%
O=C(c1ccc(Nc2nccc(-c3cc4ccccc4s3)n2)cc1)N1CCC(N2CCCC2)CC1 | TYK2 JH1 | binding | competition with immobilised ligand | 1 µM | 13%
Cc1c[nH]c2nccc(Oc3c(F)cc(Nc4cc(Cl)nc(N)n4)cc3F)c12 | TYK2 JH2 | cell-free assay | competition with immobilised ligand | 0.1 µM | 89%
N[C@@H]1CCN(c2nccc(-c3cnn4ncccc34)n2)C1 | TYK2 JH1 | cell-free assay | competition with immobilised ligand | 1 µM | 100%
O=C(c1ccc(Nc2ncc(Cl)c(-c3ccc(Cl)s3)n2)cc1)N1CCC(N2CCCC2)CC1 | TYK2 JH2 | binding | competition with immobilised ligand | 1 µM | 0.2%
CCN1CCN(Cc2ccc(C(=O)Nc3ccc(C)c(Oc4ccc5c(c4)CC(=O)N5)c3)cc2C(F)(F)F)CC1 | TYK2 JH1 | binding | competition with immobilised ligand | 1 µM | 100%
FC(F)(F)Oc1cccc(-c2cnc3ccc(-c4ccncc4)nn23)c1 | TYK2 JH1 | binding | competition with immobilised ligand | 5 µM | 53%
F[C@@H]1CCN(c2nccc(-c3cnn4ncccc34)n2)C1 | TYK2 | binding | – | 1 µM | 100%
CN1CCN(c2ccc(Nc3nccc(-c4cccc([N+](=O)[O-])c4)n3)cc2C(F)(F)F)CC1 | TYK2 | binding | – | 10 µM | 0%
Cc1cnn2ncc(-c3ccnc(N(C)C)n3)c2c1 | TYK2 JH1 | cell-free assay | competition with immobilised ligand | 1 µM | 64%
COc1cnc(Nc2cccc(S(N)(=O)=O)c2)nc1N1CCN(c2ccccc2)C(=O)C1 | TYK2 JH1 | binding | competition with immobilised ligand | 1 µM | 39%
C[C@@H]1CN(c2ccc3ncc(-c4ccc5[nH]nc(C6CC6)c5c4)n3n2)C[C@H](C)O1 | TYK2 | binding | competition with immobilised ligand | 50 nM | 88%
O=C(NCCCN1CCOCC1)c1ccc(Nc2ncc(Cl)c(-c3ccc(Cl)s3)n2)cc1 | TYK2 JH2 | binding | competition with immobilised ligand | 1 µM | 5.3%
CC1CCCN1c1nccc(-c2cnn3ncccc23)n1 (stereo not shown) | TYK2 JH1 | cell-free assay | competition with immobilised ligand | 1 µM | 100%
COc1cc(-c2cn(C3CCc4c(F)cccc4N(CC(F)(F)F)C3=O)nn2)ccc1-n1cnc(C)c1 (stereo not shown) | TYK2 JH2 | cell-free assay | competition with immobilised ligand | 1 µM | 100%

Structure (SMILES) | target | read-out | method | concentration | remaining binding
CNC(=O)[C@@H]1CC[C@@H](n2c(-c3ccc4cnccc4c3)nc3ccc(C(=O)NCc4cccc(C(N)=O)c4)cc32)C1 | TYK2 JH1 | binding | competition with immobilised ligand | 1 µM | 99%
O=C(NCC1CCOCC1)c1n[nH]cc1NC(=O)c1c(F)cccc1F | TYK2 JH2 | binding | competition with immobilised ligand | 1 µM | 59%
COc1ccc2c(c1)O[C@H](c1ccc(OC)c(OC)c1)C[C@@H]2NC(=O)C1(c2ccc3c(c2)OC(F)(F)O3)CC1 | TYK2 JH2 | cell-free assay | competition with immobilised ligand | 1 µM | 100%
COc1ccnn2ncc(-c3ccnc(N(C)C)n3)c12 | TYK2 | binding | – | 1 µM | 68%
COc1ncc2cc3ccccc3nc2c1C#N | TYK2 JH2 | cell-free assay | competition with immobilised ligand | 5 µM | 99%
O=C(c1ccc(Nc2ncc(Cl)c(-c3cc4ccccc4s3)n2)cc1)N1CCC(N2CCCC2)CC1 | TYK2 JH1 | binding | competition with immobilised ligand | 1 µM | 7.1%
CN(C)c1ncc(F)c(-c2cnn3ncccc23)n1 | TYK2 JH1 | cell-free assay | competition with immobilised ligand | 1 µM | 87%
O=C(NCCCN1CCOCC1)c1ccc(Nc2nccc(-c3cc4ccccc4s3)n2)cc1 | TYK2 JH1 | binding | competition with immobilised ligand | 1 µM | 11%
O=C(N[C@H]1CCCCC/C=C\C2C[C@@]2(C(=O)O)NC(=O)[C@@H]2C[C@@H](Oc3ccncc3)CN2C1=O)OC1CCCC1 (stereo partly shown) | TYK2 JH1 | binding | competition with immobilised ligand | 1 µM | 98%
Cc1cnc(Nc2ccc(C(=O)N3CCC(N4CCCC4)CC3)cc2)nc1-c1cc2ccccc2s1 | TYK2 JH1 | binding | competition with immobilised ligand | 1 µM | 6.7%
CCCOc1ccc([C@H]2[C@H](C(=O)O)[C@@H](c3ccc4c(c3)OCO4)CN2CC(=O)Nc2c(CC)cccc2CC)cc1 | TYK2 JH2 | cell-free assay | competition with immobilised ligand | 1 µM | 80%
c1cncc(-c2cccc(Nc3nccc(NC4CCCCC4)n3)c2)c1 | TYK2 JH1 | binding | competition with immobilised ligand | 10 µM | 0.2%
COc1cnc(Nc2cccc(S(N)(=O)=O)c2)nc1N1CCN(c2ccccc2)CC1 | TYK2 JH2 | binding | competition with immobilised ligand | 1 µM | 85%
CCc1ccccc1C(=O)Nc1n[nH]c2c(C)c(F)c(C3C(C#N)=C(C)N(C)C(C)=C3C#N)cc12 | TYK2 JH1 | cell-free assay | competition with immobilised ligand | 1 µM | 100%
CN(C)c1nccc(-c2cnn3ncccc23)n1 | TYK2 JH1 | cell-free assay | competition with immobilised ligand | 1 µM | 51%
Cc1noc([C@H]2C[C@@H](c3ccc(C(F)(F)F)cc3)CN(C(=O)N3CCS(=O)(=O)C3)C2)n1 | TYK2 JH1 | cell-free assay | competition with immobilised ligand | 1 µM | 100%
O=C(Nc1c[nH]nc1C(=O)NC1CCNCC1)c1cc(F)cc(F)c1 | TYK2 JH1 | binding | competition with immobilised ligand | 1 µM | 100%
